According to paper PMC8177775 (Cancer Science, 2021):

System: Japanese patients with solid tumors
Assay: Phase I dose-escalation study: safety, tolerability, DLT and MTD
Format: in vivo, human
Details: for Tolerability: dose level of up to 90 mg
In short: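 Oral test compound (tosylate salt) was given QD on days 1–21 of 28-day cycles in cohorts of 3–6 patients at 60, 90 or 120 mg. Escalation used a modified continual reassessment method (Bayesian logistic regression, escalation with overdose control). DLT window was cycle 1 (28 days). AEs were coded with MedDRA 18.0 and graded by CTCAE v4.0 (Japanese). Analysis covered patients receiving ≥1 dose.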

[1] = Cohort 3 120 mg/d (n = 4), All grades
[2] = Cohort 3 120 mg/d (n = 4), Grade ≥ 3

CC1(C)CCC2(CC1)N[C@@H](C(=O)N[C@@H]1CC[C@@H](C(N)=O)OC1)[C@H](c1ccnc(Cl)c1F)[C@]21C(=O)Nc2cc(Cl)ccc21 [milademetan, Milademetan]
TEAE: Hypophosphataemic rickets [1]: 0 (0.0) n (%) | TEAE: Jaundice cholestatic [1]: 0 (0.0) n (%) | TEAE: Lymphangiosis carcinomatosa [1]: 0 (0.0) n (%) | TEAE: Lymphocyte count decreased [1]: 2 (50.0) n (%) | TEAE: Nausea [1]: 3 (75.0) n (%) | TEAE: Neutrophil count decreased [1]: 2 (50.0) n (%) | TEAE: Platelet count decreased [1]: 3 (75.0) n (%) | TEAE: Pyrexia [1]: 1 (25.0) n (%) | TEAE: Sepsis [1]: 1 (25.0) n (%) | TEAE: Urinary tract infection [1]: 0 (0.0) n (%) | TEAE: Vomiting [1]: 2 (50.0) n (%) | TEAE: White blood cell count decreased [1]: 2 (50.0) n (%) | TEAE: Alanine aminotransferase increased [2]: 1 (25.0) n (%) | TEAE: Anemia [2]: 0 (0.0) n (%) | TEAE: Aspartate aminotransferase increased [2]: 1 (25.0) n (%) | TEAE: Constipation [2]: 0 (0.0) n (%) | TEAE: Decreased appetite [2]: 0 (0.0) n (%) | TEAE: Diarrhea [2]: 0 (0.0) n (%) | TEAE: Disease progression [2]: 1 (25.0) n (%) | TEAE: Fatigue [2]: 0 (0.0) n (%) | TEAE: Hypoalbuminemia [2]: 0 (0.0) n (%) | TEAE: Hyponatremia [2]: 1 (25.0) n (%) | TEAE: Hypophosphataemic rickets [2]: 0 (0.0) n (%) | TEAE: Jaundice cholestatic [2]: 0 (0.0) n (%) | TEAE: Lymphangiosis carcinomatosa [2]: 0 (0.0) n (%) | TEAE: Lymphocyte count decreased [2]: 1 (25.0) n (%) | TEAE: Nausea [2]: 0 (0.0) n (%) | TEAE: Neutrophil count decreased [2]: 1 (25.0) n (%) | TEAE: Platelet count decreased [2]: 3 (75.0) n (%) | TEAE: Pyrexia [2]: 0 (0.0) n (%) | TEAE: Sepsis [2]: 1 (25.0) n (%) | TEAE: Urinary tract infection [2]: 0 (0.0) n (%) | TEAE: Vomiting [2]: 0 (0.0) n (%) | TEAE: White blood cell count decreased [2]: 1 (25.0) n (%) | TEAE: Alanine aminotransferase increased (Total (n = 18), All grades): 4 (22.2) n (%) | TEAE: Anemia (Total (n = 18), All grades): 9 (50.0) n (%) | TEAE: Aspartate aminotransferase increased (Total (n = 18), All grades): 4 (22.2) n (%) | TEAE: Constipation (Total (n = 18), All grades): 5 (27.8) n (%) | TEAE: Decreased appetite (Total (n = 18), All grades): 11 (61.1) n (%) | TEAE: Diarrhea (Total (n = 18), All grades): 5 (27.8) n (%) | TEAE: Disease progression (Total (n = 18), All grades): 1 (5.6) n (%) | TEAE: Fatigue (Total (n = 18), All grades): 9 (50.0) n (%) | TEAE: Hypoalbuminemia (Total (n = 18), All grades): 8 (44.4) n (%) | TEAE: Hyponatremia (Total (n = 18), All grades): 5 (27.8) n (%) | TEAE: Hypophosphataemic rickets (Total (n = 18), All grades): 1 (5.6) n (%) | TEAE: Jaundice cholestatic (Total (n = 18), All grades): 1 (5.6) n (%) | TEAE: Lymphangiosis carcinomatosa (Total (n = 18), All grades): 1 (5.6) n (%) | TEAE: Lymphocyte count decreased (Total (n = 18), All grades): 4 (22.2) n (%) | TEAE: Nausea (Total (n = 18), All grades): 13 (72.2) n (%) | TEAE: Neutrophil count decreased (Total (n = 18), All grades): 5 (27.8) n (%) | TEAE: Platelet count decreased (Total (n = 18), All grades): 11 (61.1) n (%) | TEAE: Pyrexia (Total (n = 18), All grades): 4 (22.2) n (%) | TEAE: Sepsis (Total (n = 18), All grades): 1 (5.6) n (%) | TEAE: Urinary tract infection (Total (n = 18), All grades): 1 (5.6) n (%) | TEAE: Vomiting (Total (n = 18), All grades): 5 (27.8) n (%) | TEAE: White blood cell count decreased (Total (n = 18), All grades): 9 (50.0) n (%) | TEAE: Alanine aminotransferase increased (Total (n = 18), Grade ≥ 3): 2 (11.1) n (%) | TEAE: Anemia (Total (n = 18), Grade ≥ 3): 3 (16.7) n (%) | TEAE: Aspartate aminotransferase increased (Total (n = 18), Grade ≥ 3): 1 (5.6) n (%) | TEAE: Constipation (Total (n = 18), Grade ≥ 3): 0 (0.0) n (%) | TEAE: Decreased appetite (Total (n = 18), Grade ≥ 3): 0 (0.0) n (%) | TEAE: Diarrhea (Total (n = 18), Grade ≥ 3): 0 (0.0) n (%) | TEAE: Disease progression (Total (n = 18), Grade ≥ 3): 1 (5.6) n (%) | TEAE: Fatigue (Total (n = 18), Grade ≥ 3): 0 (0.0) n (%) | TEAE: Hypoalbuminemia (Total (n = 18), Grade ≥ 3): 0 (0.0) n (%) | TEAE: Hyponatremia (Total (n = 18), Grade ≥ 3): 2 (11.1) n (%) | TEAE: Hypophosphataemic rickets (Total (n = 18), Grade ≥ 3): 1 (5.6) n (%) | TEAE: Jaundice cholestatic (Total (n = 18), Grade ≥ 3): 1 (5.6) n (%) | TEAE: Lymphangiosis carcinomatosa (Total (n = 18), Grade ≥ 3): 1 (5.6) n (%) | TEAE: Lymphocyte count decreased (Total (n = 18), Grade ≥ 3): 1 (5.6) n (%) | TEAE: Nausea (Total (n = 18), Grade ≥ 3): 0 (0.0) n (%) | TEAE: Neutrophil count decreased (Total (n = 18), Grade ≥ 3): 1 (5.6) n (%) | TEAE: Platelet count decreased (Total (n = 18), Grade ≥ 3): 4 (22.2) n (%) | TEAE: Pyrexia (Total (n = 18), Grade ≥ 3): 0 (0.0) n (%) | TEAE: Sepsis (Total (n = 18), Grade ≥ 3): 1 (5.6) n (%) | TEAE: Urinary tract infection (Total (n = 18), Grade ≥ 3): 1 (5.6) n (%) | TEAE: Vomiting (Total (n = 18), Grade ≥ 3): 0 (0.0) n (%) | TEAE: White blood cell count decreased (Total (n = 18), Grade ≥ 3): 1 (5.6) n (%) | Drug-related TEAE: anemia, frequency (all 18 patients): 38.9% | Grade ≥ 3 TEAE: ALT increased (all 18 patients): 2 n | Grade ≥ 3 TEAE: anemia (all 18 patients): 3 n | Grade ≥ 3 TEAE: hyponatremia (all 18 patients): 2 n | Grade ≥ 3 TEAE: platelet count decreased (all 18 patients): 4 n | TEAE: anemia, frequency (all 18 patients, all grades): 50.0% | TEAE: decreased appetite, frequency (all 18 patients, all grades): 61.1% | TEAE: fatigue, frequency (all 18 patients, all grades): 50.0% | TEAE: nausea, frequency (all 18 patients, all grades): 72.2% | TEAE: platelet count decreased, frequency (all 18 patients, all grades): 61.1% | TEAE: white blood cell count decreased, frequency (all 18 patients, all grades): 50.0% | Dose interruption because of decreased appetite (all cohorts): 2 n | Dose interruption because of nausea (all cohorts): 6 n | Dose interruption because of platelet count decreased (all cohorts): 4 n | Dose interruptions (all cohorts): ten patients | Dose reduction due to TEAEs (all cohorts): No patients required a dose reduction | Maximum tolerated dose (MTD) (days 1 to 21 of a 28-day cycle): 90 mg/day | Tolerability (once-daily 21/28-day schedule): well tolerated | Tolerability (once-daily 21/28-day schedule, listed as Milademetan): generally safe and well tolerated | Patients who developed serious TEAEs (four at 90 mg, one at 60 mg, one at 120 mg, eight serious TEAEs): Six patients | Changes in laboratory parameters (other than platelet count decreased), vital signs, electrocardiogram (hematology, blood chemistry, coagulation, urinalysis, vital signs, ECG): no clinically relevant changes | Patients with at least one drug-related TEAE (of 18 patients): 18 patients | Maximum tolerated dose (MTD) (once-daily 21/28-day schedule): 90 mg | Recommended dose for phase II (once-daily 21/28-day schedule): 90 mg | Withdrawal from the study because of TEAEs (one in 90-mg cohort, two in 120-mg cohort): Three patients withdrew | Serious TEAEs, percentage of patients (six out of 18 patients): 33.3%
